Several values for one entry are separate records, joined by “and”; a condition that tells them apart may be missing. Equal values may be shown once. Activity calls are given as the source filed them. The calls are words filed in the database; no cut-off is given here.
Key:
[1] = system: L1210; experiment: Inhibition of [3H]thymidine uptake in L1210 cells at 1 uM; type: functional; settings: Mus musculus
Procedure, shortened: (§1)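 ³H-thymidine uptake into L1210 leukaemia cells measured by a modified rapid-mixing technique with inhibitor-stop. Values are mean ± SD of three or more separate determinations. IC50 is interpolated from concentration–inhibition curves.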

[2] = system: L1210; experiment: Compound was tested for the inhibition of [3H]thymidine uptake in L1210 cells at 0.1 uM; type: functional; settings: Mus musculus; procedure, shortened: as §1
[3] = system: L1210; experiment: Inhibition of [3H]thymidine uptake in L1210 cells; type: functional, cell-based; settings: Mus musculus; procedure, shortened: as §1
[4] = system: L1210; experiment: Inhibition of [3H]thymidine uptake in L1210 cells in the presence of 5 mg/mL human AGP at 1 uM; type: functional, Mus musculus
Procedure, shortened: (§2)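 Rapid-mixing, inhibitor-stop ³H-thymidine uptake into L1210 leukaemia cells run with 5 mg/mL human AGP present. Values are mean ± SD of three or more separate determinations. Significance of the difference from inhibition without AGP is taken at p ≤ 0.05.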

[5] = system: L1210; experiment: Tested for the reduction in inhibition of [3H]thymidine uptake in L1210 cells in the presence of 5 mg/mL human AGP; type: functional, Mus musculus; procedure, shortened: as §2
[6] = system: L1210; experiment: Inhibition of [3H]thymidine uptake in L1210 cells at 10 uM; type: functional; settings: Mus musculus; procedure, shortened: as §1
[7] = system: L1210; experiment: Inhibition of [3H]-thymidine uptake in L1210 cells in the presence of 5 mg/mL human AGP at 10 uM; type: functional, Mus musculus; procedure, shortened: as §2
[8] = system: L1210; experiment: Compound was tested for the inhibition of [3H]thymidine uptake in L1210 cells at 100 uM; type: functional; settings: Mus musculus; procedure, shortened: as §1

Row | SMILES | IC50 [3] [nM] | inhibition at 1 µM [1] [%] | Inhibition [4] [%] | Reduction [5] | inhibition at 10 µM [6] [%] | other results
1 | COc1ccc(CN(C)c2nc(NCC(C)O)nc3c(N(C)Cc4ccc(OC)c(OC)c4)nc(NCC(C)O)nc23)cc1OC (centres undefined) |  | 73 | 57 | 22% |  | 
2 | CC1(C)OC[C@H](COc2nc(N3CCCCC3)c3nc(OC[C@H]4COC(C)(C)O4)nc(N4CCCCC4)c3n2)O1 | 1100 | 47 |  | 29% | 87 | Inhibition [7]: 62%
3 | Clc1nc(NCc2ccccc2)c2nc(Cl)nc(NCc3ccccc3)c2n1 |  |  |  |  |  | inhibition [8]: inactive
4 | CC(C)Oc1nc(N2CCCCC2)c2nc(OC(C)C)nc(N3CCCCC3)c2n1 |  |  |  |  | 23 | 
5 | COc1ccc(CN(C)c2nc(NCCO)nc3c(N(C)Cc4ccc(OC)c(OC)c4)nc(NCCO)nc23)cc1OC |  | 57 |  |  | 84 | 
6 | COc1ccc(CN(C)c2nc(NCC(C)O)nc3c(N(C)Cc4ccc(OC)cc4)nc(NCC(C)O)nc23)cc1 (centres undefined) |  | 39 | 5 | 86% |  | 
7 | C[C@H](O)COc1nc(N2CCCCC2)c2nc(OC[C@@H](C)O)nc(N3CCCCC3)c2n1 | 900 | 47 | 20 | 55% | 92 | 
8 | OCCN(CCO)c1nc(N2CCCC(O)C2)c2nc(N(CCO)CCO)nc(N3CCCC(O)C3)c2n1 (centres undefined) | 2600 | 28 |  |  | 50 | 
9 | COCC(COc1nc(N2CCCCC2)c2nc(OCC(COC)OC)nc(N3CCCCC3)c2n1)OC (centres undefined) | 1880 | 38 |  | 36% | 87 | Inhibition [7]: 56%
10 | CN(Cc1ccccc1)c1nc(OCCCO)nc2c(N(C)Cc3ccccc3)nc(OCCCO)nc12 | 1400 | 52 |  |  | 77 | 
11 | CCCOc1nc(N(C)Cc2ccccc2)c2nc(OCCC)nc(N(C)Cc3ccccc3)c2n1 |  |  |  |  | 8 | 
12 | COc1ccc(CNc2nc(OCCO)nc3c(NCc4ccc(OC)c(OC)c4)nc(OCCO)nc23)cc1OC |  | 56 | 30 | 46% |  | 
13 | OCCN(CCO)c1nc(N2CCCCC2)c2nc(N(CCO)CCO)nc(N3CCCCC3)c2n1 [DIPYRIDAMOLE] | 340 |  |  | 87% and 96% |  | 
14 | CCCOc1nc(N2CCCCC2)c2nc(OCCC)nc(N3CCCCC3)c2n1 | 52000 |  |  |  | 37 | inhibition at 100 µM [8]: 60%
15 | Clc1nc(Cl)c2nc(Cl)nc(Cl)c2n1 |  |  |  |  |  | inhibition [8]: inactive
16 | OCC(O)CNc1nc(N2CCCCC2)c2nc(NCC(O)CO)nc(N3CCCCC3)c2n1 (centres undefined) | 3700 | 18 |  | 64% | 55 | Inhibition [7]: 20%
17 | COCCOc1nc(N2CCCCC2)c2nc(OCCOC)nc(N3CCCCC3)c2n1 | 4600 | 20 |  |  | 63 | 
18 | COCCOc1nc(N(Cc2ccccc2)Cc2ccccc2)c2nc(OCCOC)nc(N(Cc3ccccc3)Cc3ccccc3)c2n1 |  | 9 |  |  | 15 | 

Row | SMILES | IC50 [3] [nM] | inhibition at 1 µM [1] [%] | Inhibition [4] [%] | Reduction [5] | inhibition at 10 µM [6] [%] | other results
19 | OCCN(CCO)c1nc(N2CCc3ccccc3C2)c2nc(N(CCO)CCO)nc(N3CCc4ccccc4C3)c2n1 | 720 | 72 |  | 31% | 100 | 
20 | COc1ccc(CNc2nc(OC[C@@H](C)O)nc3c(NCc4ccc(OC)cc4)nc(OC[C@H](C)O)nc23)cc1 |  | 68 |  |  |  | 
21 | CCN(CC)c1nc(N2CCCCC2)c2nc(N(CC)CC)nc(N3CCCCC3)c2n1 |  |  |  |  |  | inhibition [6]: inactive
22 | OCCN(CCO)c1nc(NCc2ccc(C(F)(F)F)cc2)c2nc(N(CCO)CCO)nc(NCc3ccc(C(F)(F)F)cc3)c2n1 |  | 32 |  |  | 60 | 
23 | CCC(C)COc1nc(N2CCCCC2)c2nc(OCC(C)CC)nc(N3CCCCC3)c2n1 (centres undefined) |  |  |  |  |  | inhibition [6]: inactive
24 | COc1ccc(CNc2nc(OCCCO)nc3c(NCc4ccc(OC)c(OC)c4)nc(OCCCO)nc23)cc1OC |  | 71 | 47 | 34% |  | 
25 | COCCN(CCOC)c1nc(N2CCCCC2)c2nc(N(CCOC)CCOC)nc(N3CCCCC3)c2n1 | 2070 | 29 |  | 50% | 86 | 
26 | OCCN(CCO)c1nc(NCc2ccc3c(c2)OCO3)c2nc(N(CCO)CCO)nc(NCc3ccc4c(c3)OCO4)c2n1 |  | 73 | 47 | 36% |  | 
27 | OCCOc1nc(N2CCCCC2)c2nc(OCCO)nc(N3CCCCC3)c2n1 | 6300 | 13 |  |  |  | 
28 | c1ccc(CNc2ncnc3c(NCc4ccccc4)ncnc23)cc1 |  |  |  |  | 40 | 
29 | COC[C@H](COc1nc(N2CCCCC2)c2nc(OC[C@H](COC)OC)nc(N3CCCCC3)c2n1)OC |  |  |  |  | 100 | 
30 | C[C@H](O)COc1nc(N(C)Cc2ccccc2)c2nc(OC[C@@H](C)O)nc(N(C)Cc3ccccc3)c2n1 |  | 55 | 9 | 84% |  | 
31 | OCCCOc1nc(N2CCCCC2)c2nc(OCCCO)nc(N3CCCCC3)c2n1 |  | 35 |  |  | 76 | 
32 | COCC(C)Oc1nc(N2CCCCC2)c2nc(OC(C)COC)nc(N3CCCCC3)c2n1 (centres undefined) |  |  |  |  | 62 | inhibition at 100 µM [8]: 96%
33 | OCC(O)COc1nc(N2CCCCC2)c2nc(OC[C@H](O)CO)nc(N3CCCCC3)c2n1 (some centres undefined) |  |  |  |  | 32 | inhibition at 100 µM [8]: 87%
34 | OCCN(CCO)c1nc(N2CCCCC2)nc2c(N(CCO)CCO)nc(N3CCCCC3)nc12 |  | 34 |  |  | 74 | 
35 | c1nc(N2CCCCC2)c2ncnc(N3CCCCC3)c2n1 |  |  |  |  |  | inhibition [8]: inactive

The next lines start with results.

Row | IC50 [3] [nM] | SMILES | inhibition at 1 µM [1] [%] | Inhibition [4] [%] | Reduction [5] | inhibition at 10 µM [6] [%] | other results
36 | 430 | COc1ccc(CN(C)c2nc(OCCO)nc3c(N(C)Cc4ccc(OC)cc4)nc(OCCO)nc23)cc1 | 74 | 17 | 77% |  | inhibition at 0.1 µM [2]: 27%
37 | 750 | OCCNc1nc(NCc2ccccc2)c2nc(NCCO)nc(NCc3ccccc3)c2n1 | 46 |  |  |  | 
38 | 400 | COc1ccc(CNc2nc(NCC(C)O)nc3c(NCc4ccc(OC)c(OC)c4)nc(NCC(C)O)nc23)cc1OC (centres undefined) | 83 | 73 | 12% |  | inhibition at 0.1 µM [2]: 38%
39 | 840 | COc1ccc(CN(C)c2nc(N(CCO)CCO)nc3c(N(C)Cc4ccc(OC)cc4)nc(N(CCO)CCO)nc23)cc1 | 71 | 40 | 46% |  | inhibition at 0.1 µM [2]: 27%
40 | 500 | COc1ccc(CNc2nc(NCCO)nc3c(NCc4ccc(OC)c(OC)c4)nc(NCCO)nc23)cc1OC | 62 | 44 | 23% |  | inhibition at 0.1 µM [2]: 29%
41 | 3000 | CC(O)CNc1nc(NCc2ccccc2)c2nc(NCC(C)O)nc(NCc3ccccc3)c2n1 (centres undefined) | 33 |  |  | 84 | 
42 | 700 | CC(O)CNc1nc(N(C)Cc2ccccc2)c2nc(NCC(C)O)nc(N(C)Cc3ccccc3)c2n1 (centres undefined) | 56 | 12 | 77% |  | inhibition at 0.1 µM [2]: 24%
43 | 460 | COc1ccc(CNc2nc(OCCCO)nc3c(NCc4ccc(OC)cc4)nc(OCCCO)nc23)cc1 | 63 |  | 21% |  | 
44 | 750 | COc1ccc(CN(C)c2nc(OCCCO)nc3c(N(C)Cc4ccc(OC)c(OC)c4)nc(OCCCO)nc23)cc1OC | 54 |  |  |  | 
45 | 700 | COc1ccc(CNc2nc(NCC(C)O)nc3c(NCc4ccc(OC)cc4)nc(NCC(C)O)nc23)cc1 (centres undefined) | 58 | 32 | 45% |  | inhibition at 0.1 µM [2]: 21%
46 | 2400 | COCCOc1nc(NCc2ccccc2)c2nc(OCCOC)nc(NCc3ccccc3)c2n1 | 31 |  |  | 78 | 
47 | 800 | CN(Cc1ccccc1)c1nc(OCCO)nc2c(N(C)Cc3ccccc3)nc(OCCO)nc12 | 49 | 22 | 55% | 87 | 
48 | 1100 | OCCN(CCO)c1nc(NCc2ccc(Cl)cc2)c2nc(N(CCO)CCO)nc(NCc3ccc(Cl)cc3)c2n1 | 53 |  |  | 92 | 
49 | 250 | COc1ccc(CNc2nc(N(CCO)CCO)nc3c(NCc4ccc(OC)cc4)nc(N(CCO)CCO)nc23)cc1 | 65 |  | 29% | 96 | 
50 | 930 | COc1ccc(CNc2nc(NCCO)nc3c(NCc4ccc(OC)cc4)nc(NCCO)nc23)cc1 | 56 | 35 | 40% |  | inhibition at 0.1 µM [2]: 10%
51 | 270 | COc1ccc(CNc2nc(N(CCO)CCO)nc3c(NCc4ccc(OC)c(OC)c4)nc(N(CCO)CCO)nc23)cc1OC | 73 | 53 | 25% | 98 | 
52 | 3800 | COCCOc1nc(N(C)Cc2ccccc2)c2nc(OCCOC)nc(N(C)Cc3ccccc3)c2n1 | 17 |  |  | 68 | 
53 | 220 | COc1ccc(CN(C)c2nc(OCCCO)nc3c(N(C)Cc4ccc(OC)cc4)nc(OCCCO)nc23)cc1 | 78 | 32 | 59% |  | inhibition at 0.1 µM [2]: 38%

Reference: ChEMBL document CHEMBL1138764, “Resistance-modifying agents. 11.(1) Pyrimido[5,4-d]pyrimidine modulators of antitumor drug activity. Synthesis and structure-activity relationships for nucleoside transport inhibition and binding to alpha1-acid glycoprotein” (J Med Chem, 2004)
